Assay outcomes (PubChem)
IDE act – boosts human insulin-degrading enzyme activity in HEK cells. FAbeta-B cleavage, fluorescence polarization; 0% vehicle, 100% cell-free pure enzyme wells. P14735. activation, % at 5.96 µM. hit rate 0.073% among 340,000;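 active = activation above the mean of all tested compounds plus 3 SD, set per screening campaign, cut at about 17% in these data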
TPT1 inhibitor – C. albicans TPT1 enzyme inhibition; AID 1962; hit rate 0.81% among 300,000; inhibition, % at 5 µM; recombinant caTPT1, FP RNA substrate dephosphorylation;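 active = inhibition above the mean of all tested compounds plus 3 SD, set per screening campaign, cut at about 24% in these data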
IDE inh – cellular human IDE inhibition | AID 434962 | HEK cells, FAbetaB cleavage, fluorescence polarization | inhibition, % at 5.59 µM | P14735 | hit rate 0.41% among 320,000;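 active = percent inhibition above the average of all tested compounds plus 3 SD, set per screening campaign, cut at about 16% in these data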;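 note: IDE supplied by intact live HEK cells; FP after avidin binding of uncleaved biotin substrate so inhibition keeps polarization high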
HNF4A DNA FP – change in binding of human HNF4 alpha to DNA | hit rate 0.3% among 360,000 | HNF4a-FITC DNA binding, fluorescence polarization, 1 h | AID 1224865 | activity change, % at 10 µM | P41235; in the data active = activity change above about 30%, passing the limit was not always enough
Rpn11 inh – Rpn11 (human) deubiquitinase inhibition; human 26S proteasome, Ub4-pepOG fluorescence polarization; 20S core pre-blocked with epoxomicin; inhibition, % at 20 µM; hit rate 0.59% among 360,000; AID 588493;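 active = inhibition at 20 µM, scaled to each plate's controls, above about 33%, limit read from the data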
CSN inh – CSN deneddylation inhibition; Purified CSN, SCF-Nedd8-OG deneddylation, fluorescence polarization; inhibition, % at 12.5 µM; hit rate 0.38% among 360,000; Q92905;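 active = pattern-corrected inhibition above about 35%, with an unprinted fluorescence ratio check between 0.5 and 1.5, limit read from the data, passing the limit was not always enough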
Target sequence (Q92905 whole entry, looked up, one chain of several): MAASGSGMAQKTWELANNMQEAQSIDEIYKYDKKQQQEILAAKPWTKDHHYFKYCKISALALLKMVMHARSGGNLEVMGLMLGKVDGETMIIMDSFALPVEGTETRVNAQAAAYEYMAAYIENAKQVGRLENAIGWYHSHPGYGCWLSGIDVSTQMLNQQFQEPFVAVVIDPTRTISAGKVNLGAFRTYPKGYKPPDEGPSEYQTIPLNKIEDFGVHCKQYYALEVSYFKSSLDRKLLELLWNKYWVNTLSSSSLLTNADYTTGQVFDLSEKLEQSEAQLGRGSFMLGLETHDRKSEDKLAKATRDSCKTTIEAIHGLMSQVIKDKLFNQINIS
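Test system: purified human Csn5 enzyme expressed in HEK293T cells. Amount: 0.24 nM enzyme. Reagent: SCFSkp2-Nedd8OG substrate at 10 nM final. Schedule: 90 min incubation of compound, enzyme and substrate at room temperature. Detection: fluorescence polarization. Read-out: % inhibition of substrate cleavage by Csn5.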
caTPT1 confirm – TPT1 (C. albicans) inhibition, confirmation; recombinant caTPT1, fluorescence polarization, RNase T1 coupled; AID 2149; shares compounds with TPT1 inhibitor; inhibition, % at 5 µM; hit rate 74% among 2,400;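 active = inhibition above the primary screen limit, the mean inhibition of all tested compounds plus 3 SD, cut at about 25% in these data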
RNase T1 counter – counter-screen for TPT1 inhibitors: inhibitors of Aspergillus oryzae RNase T1 | shares compounds with TPT1 inhibitor | RNase T1 cleavage, fluorescence polarization, 1536-well | inhibition, % at 5 µM | hit rate 83% among 2,400 | AID 2153;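 active = inhibition above the solvent-only control well mean plus 3 SD, limit set per screening run, cut at about 23% in these data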;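 note: inhibitors block cleavage so intact labeled substrate keeps polarization high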
Target sequence (P00651 whole entry, looked up): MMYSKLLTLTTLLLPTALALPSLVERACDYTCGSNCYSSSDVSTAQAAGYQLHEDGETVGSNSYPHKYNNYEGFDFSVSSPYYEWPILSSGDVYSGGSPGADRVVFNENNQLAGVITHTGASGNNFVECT
Rpn11 inh conf – Rpn11 inhibition confirmation, single concentration | shares compounds with Rpn11 inh | purified human 26S proteasome, Ub4-pepOG fluorescence polarization; proteasome pretreated with epoxomicin | inhibition, % at 20 µM | hit rate 29% among 1,900
MMP-2 inh – blocks human MMP-2, flagging nonselective RPN11 hits; hit rate 4% among 1,900; inhibition, % at 20 µM; AID 602330; shares compounds with Rpn11 inh; recombinant MMP-2, FRET peptide cleavage fluorescence;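 note: human MMP-2 activated beforehand with APMA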
Thrombin FP – counter-screen for RPN11 inhibitors: inhibition of bovine thrombin | shares compounds with Rpn11 inh | bovine thrombin cleavage of Ub4-pepOG, fluorescence polarization | inhibition, % at 20 µM | hit rate 13% among 1,900 | AID 602333;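 active = mean inhibition at least 40% at 20 µM, or signal 3 deviations below plate average, so some actives read negative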
Large screens that a line does not name were inactive (follow-up assays come after a bar, where shown). In the library only some 1.7% were active in any assay of this set; here they are far more common. Cut-off read from the data, not from the text of the source, unless noted: active = inhibition above about 40%; inactive = the rest.

O=[N+]([O-])c1ccc(N/N=C/c2cn(-c3ccccc3)nc2-c2ccccc2)cc1	TPT1 inhibitor 118.2, Rpn11 inh 47.9 | caTPT1 confirm 103.3 | RNase T1 counter 111.0 | Rpn11 inh conf inactive | MMP-2 inh inactive | Thrombin FP inactive
O=C(C1=C(O)C(=O)N(c2ncccn2)C1c1ccc(Cl)c(Cl)c1)c1ccco1 (stereo not given)	TPT1 inhibitor 27.8, Rpn11 inh 41.4, CSN inh 48.3 | caTPT1 confirm 30.0 | RNase T1 counter 39.5 | Rpn11 inh conf inactive | MMP-2 inh inactive | Thrombin FP inactive
COC(=O)c1cn(Nc2ncc(C(F)(F)F)cc2Cl)c(=O)c2ccccc12	none
Nc1ccc(Nc2ccccc2N)cc1	TPT1 inhibitor 25.0, Rpn11 inh 35.3 | caTPT1 confirm 26.5 | RNase T1 counter 36.0 | Rpn11 inh conf inactive | MMP-2 inh inactive | Thrombin FP inactive
COc1ccc(Nc2ccccc2N)cc1	TPT1 inhibitor 36.6, Rpn11 inh 52.5 | caTPT1 confirm 27.1 | RNase T1 counter 35.1 | Rpn11 inh conf inactive | MMP-2 inh inactive | Thrombin FP inactive
CCc1nc2c(OCCC3CCCCC3)cccn2c1N(C)C(=O)C(C)C	none (no result: IDE act, TPT1 inhibitor, IDE inh)
CC(C)N1CCc2c(sc(NC(=O)c3cc(-c4cccs4)nc4ccccc34)c2C(N)=O)C1	TPT1 inhibitor 44.5, Rpn11 inh 56.8, CSN inh 107.3 | caTPT1 confirm inactive | RNase T1 counter 21.8 | Rpn11 inh conf 128.1 | MMP-2 inh inactive | Thrombin FP 56.3
O=C1NC(=Nc2ccccc2)S/C1=C\c1cccn1-c1ccccc1	none
CNC(=O)c1sc(N2N=C3/C(=C/c4ccccc4)CCCC3C2c2ccccc2)nc1C (stereo not given)	TPT1 inhibitor 28.0, Rpn11 inh 44.1 | caTPT1 confirm 44.0 | RNase T1 counter 52.5 | Rpn11 inh conf inactive | MMP-2 inh inactive | Thrombin FP inactive
COc1ccc(C2C(C#N)=C3NC(=O)c4c(sc5c4CCCCC5)N3C3=C2C(=O)CC(C)(C)C3)cc1 (stereo not given)	none
Cc1ccccc1N=C1NC(=O)/C(=C/c2cccn2C)S1	TPT1 inhibitor 37.9, Rpn11 inh 54.5 | caTPT1 confirm 28.5 | RNase T1 counter 38.8 | Rpn11 inh conf inactive | MMP-2 inh inactive | Thrombin FP 43.9
COc1cc(/C=C2\SC(=O)N(c3ccc(O)cc3)C2=O)cc(OC)c1OC	none
O=C(CSc1nc2cc(Cl)ccc2s1)c1cc2ccccc2o1	TPT1 inhibitor 78.0, Rpn11 inh 55.3 | caTPT1 confirm inactive | RNase T1 counter 26.8 | Rpn11 inh conf 45.4 | MMP-2 inh inactive | Thrombin FP inactive
C[C@@H]1CN([C@H](C)CO)C(=O)CCCn2cc(nn2)CO[C@H]1CN(C)C(=O)Nc1ccc2c(c1)OCO2	none (no result: IDE act, TPT1 inhibitor, IDE inh)
COc1ccccc1OCC(=O)NCC1CCCN(C(=O)c2cccc(C)c2)C1 (stereo not given)	none (no result: IDE act, TPT1 inhibitor, IDE inh)
CC(=O)N1CCC(c2nc3ccccc3n2C(C)C(=O)NCc2ccccc2)CC1 (stereo not given)	none (no result: IDE act, TPT1 inhibitor, IDE inh, Rpn11 inh)
CC1=C(C(=O)N(C)C)CC(CC(=O)NCCCN(C)C)C(=O)N1CCC1=CCCCC1 (stereo not given)	none (no result: IDE act, TPT1 inhibitor, IDE inh)
CCOc1ccc(/C=C2\SC(=S)NC2=O)cc1OC	none
CCC(CO)Oc1cc(NC(=O)c2ccc(F)cc2)c2ncn(C(C)C)c2c1 (stereo not given)	none (no result: TPT1 inhibitor)
CCCC(NC(=O)C(C)N1CCN(S(=O)(=O)c2ccccc2)CC1)c1ccccc1 (stereo not given)	none (no result: TPT1 inhibitor)
